Tests used:
[1] = system: Cavia porcellus; experiment: Ex vivo inhibition of platelet aggregation induced by AA at 100 mg/kg; type: functional
How it was run: (§1)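 Fasted male or female guinea pigs (250–300 g, five per group) dosed orally in normal saline or saline with 0.2% (carboxymethyl)cellulose/1.0% Tween 80; controls given vehicle. Under ether, cardiac blood collected into 3.8% citrate. PRP adjusted to […] and aggregation induced by ADP (second wave) or AA, read by absorbance aggregometry. PGE2 and TXB2 measured by RIA.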

[2] = organism: Homo sapiens; experiment: In vitro inhibition of platelet aggregation induced by AA (PRP incubated for 60 minutes at 37 degree C) at 5e-6 M;No significance; type: functional
How it was run: (§2)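 Human venous blood anticoagulated with 3.8% sodium citrate (1:9). PRP from centrifugation at 800 rpm for 10 min at room temperature. Count adjusted with PPP to […]. Compound in saline with 10% ethylene glycol is added to PRP and incubated at 37 °C before the agonist. Agonists: ADP 2×10^-5 M, AA 0.6 mM, PGH2 2.8 μM, adrenaline 0.6 μM. Born absorbance aggregometry; n = 5.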

[3] = system: Cavia porcellus; experiment: Effect on thromboxane synthetase activity on ex vivo platelet aggregation induced by TXB2 at 100 mg/kg expressed as percent increase; type: functional; how it was run: as §1
[4] = system: Rattus norvegicus; experiment: Antihypertensive activity in spontaneously hypertensive rats (SHR) measured by percentage fall in cardiac rhythm (CR) at 50 mg/kg administered intraperitoneally at 24 h; type: functional, Heart; settings: route intraperitoneal
How it was run: (§3)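 Conscious SHR (Okamoto strain), 8 weeks old, male and female, 300–350 g, systolic BP ≥190 mmHg, CR 400–650 beats/min. Given ip or po at 2.5 mL/kg in normal saline or saline with 0.2% (carboxymethyl)cellulose and 1.0% Tween 80. Tail AP and CR recorded by mechanical transduction at 1, 3, 5 and 24 h, five animals per dose. Effect expressed as % fall versus control.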

[5] = system: Rattus norvegicus; experiment: Antihypertensive activity in spontaneously hypertensive rats (SHR) measured by percentage fall in arterial pressure (AP) at 50 mg/kg administered intraperitoneally at 5 h; type: functional, Artery; settings: route intraperitoneal
How it was run: (§4)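 Unanesthetized Okamoto-strain SHR, male and female, 8 weeks old, 300–350 g, systolic pressure ≥190 mmHg, heart rate 400–650 beats/min; five animals per dose. Given ip at 2.5 mL/kg, dissolved or suspended in normal saline or saline with 0.2% (carboxymethyl)cellulose and 1.0% Tween 80. Tail AP and CR recorded by mechanical transduction at set times; reported as percentage fall from control.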

[6] = system: Rattus norvegicus; experiment: Antihypertensive activity in spontaneously hypertensive rats (SHR) measured by percentage fall in arterial pressure (AP) at 50 mg/kg administered intraperitoneally at 24 h; type: functional, Artery; settings: route intraperitoneal; how it was run: as §4
[7] = organism: Homo sapiens; experiment: Inhibition of platelet aggregation induced by AA (PRP incubated for 60 minutes at 37 degree C) at 10e-5 M; type: functional; settings: 1 h; how it was run: as §2
[8] = organism: Homo sapiens; experiment: In vitro inhibition of platelet aggregation induced by PGH-2 (PRP incubated for 60 minutes at 37 degree C) at 10e-5 M; type: functional; settings: 1 h; how it was run: as §2
[9] = organism: Homo sapiens; experiment: In vitro inhibition of platelet aggregation induced by ADP-II (PRP incubated for 60 minutes at 37 degree C) at 5e-6 M; type: functional; how it was run: as §2
[10] = organism: Homo sapiens; experiment: In vitro inhibition of platelet aggregation induced by ADP-II (PRP incubated for 5 minutes at 37 degree C) at 10e-6 M; type: functional; how it was run: as §2
[11] = organism: Homo sapiens; experiment: In vitro inhibition of platelet aggregation induced by ADP-II (PRP incubated for 5 minutes at 37 degree C) at 10e-5 M; type: functional; how it was run: as §2
[12] = Effect on thromboxane synthetase activity on in vitro platelet aggregation induced by AA at 10e -5 M expressed as percent increase in PGE-2; type: functional, Homo sapiens
How it was run: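 Human citrated PRP adjusted to 200 000 […], compound at 10^-5 M final in saline/10% ethylene glycol, incubated at 37 °C. Aggregation induced with arachidonic acid 0.6 mM and read by Born absorbance aggregometry. PGE2 and TXB2 in the aggregated samples measured by radioimmunoassay. n = 5.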

[13] = system: Cavia porcellus; experiment: Ex vivo inhibition of platelet aggregation induced by ADP-II at 100 mg/kg; type: functional; how it was run: as §1
[14] = system: Rattus norvegicus; experiment: Antihypertensive activity in spontaneously hypertensive rats (SHR) measured by percentage fall in arterial pressure (AP) at 50 mg/kg administered intraperitoneally at 3 h; type: functional, Artery; settings: route intraperitoneal; how it was run: as §4
[15] = system: Cavia porcellus; experiment: Effect on thromboxane synthetase activity on ex vivo platelet aggregation induced by PGE-2 at 100 mg/kg expressed as percent increase; type: functional; how it was run: as §1
[16] = system: Rattus norvegicus; experiment: Antihypertensive activity in spontaneously hypertensive rats (SHR) measured by percentage fall in cardiac rhythm (CR) at 50 mg/kg administered intraperitoneally at 3 h; type: functional, Heart; settings: route intraperitoneal; how it was run: as §3
[17] = system: Rattus norvegicus; experiment: Antihypertensive activity in spontaneously hypertensive rats (SHR) measured by percentage fall in cardiac rhythm (CR) at 50 mg/kg administered intraperitoneally at 5 h; type: functional, Heart; settings: route intraperitoneal; how it was run: as §3
[18] = biological target: T1, Thromboxane-A synthase (Homo sapiens) (UniProt P24557); experiment: Effect on thromboxane synthetase activity on in vitro platelet aggregation induced by AA at 10e -5 M expressed as percent inhibition of TXB2
T1 sequence (whole entry): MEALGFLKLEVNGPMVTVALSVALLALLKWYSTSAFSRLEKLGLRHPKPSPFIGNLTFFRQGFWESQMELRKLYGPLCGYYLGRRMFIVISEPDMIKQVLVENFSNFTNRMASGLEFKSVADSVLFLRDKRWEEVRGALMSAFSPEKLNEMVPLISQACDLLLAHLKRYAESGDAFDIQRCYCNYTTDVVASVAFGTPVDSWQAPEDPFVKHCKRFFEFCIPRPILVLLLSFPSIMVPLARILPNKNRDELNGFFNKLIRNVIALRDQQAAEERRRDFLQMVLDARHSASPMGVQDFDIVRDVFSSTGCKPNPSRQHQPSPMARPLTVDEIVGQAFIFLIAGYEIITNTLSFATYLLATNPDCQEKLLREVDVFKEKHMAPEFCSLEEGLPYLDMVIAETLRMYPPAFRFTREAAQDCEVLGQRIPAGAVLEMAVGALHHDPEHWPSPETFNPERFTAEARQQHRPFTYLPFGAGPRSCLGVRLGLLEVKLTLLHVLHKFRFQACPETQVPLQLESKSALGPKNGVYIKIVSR

[19] = organism: Homo sapiens; experiment: In vitro inhibition of platelet aggregation induced by ADP-II (PRP incubated for 60 minutes at 37 degree C) at 10e-5 M; type: functional; settings: 1 h; how it was run: as §2
[20] = organism: Homo sapiens; experiment: In vitro inhibition of platelet aggregation induced by DD (PRP incubated for 5 minutes at 37 degree C) at 10e-5 M; type: functional; how it was run: as §2
[21] = organism: Homo sapiens; experiment: In vitro inhibition of platelet aggregation induced by […] (PRP incubated for 5 minutes at 37 degree C) at 10e-5 M; No significance; type: functional
[22] = system: Rattus norvegicus; experiment: Antihypertensive activity in spontaneously hypertensive rats (SHR) measured by percentage fall in arterial pressure (AP) at 25 mg/kg administered intraperitoneally at 5 h; type: functional, Artery; settings: route intraperitoneal; how it was run: as §4
[23] = system: Rattus norvegicus; experiment: Antihypertensive activity in spontaneously hypertensive rats (SHR) measured by percentage fall in arterial pressure (AP) at 25 mg/kg administered intraperitoneally at 3 h; type: functional, Artery; settings: route intraperitoneal; how it was run: as §4
[24] = organism: Homo sapiens; experiment: In vitro inhibition of platelet aggregation induced by ADP-II (PRP incubated for 5 minutes at 37 degree C) at 10e-5 M; No significance; type: functional; how it was run: as §2
[25] = system: Rattus norvegicus; experiment: Antihypertensive activity in spontaneously hypertensive rats (SHR) measured by percentage fall in arterial pressure (AP) at 25 mg/kg administered intraperitoneally at 1 h; type: functional, Artery; settings: route intraperitoneal; how it was run: as §4
[26] = organism: Homo sapiens; experiment: In vitro inhibition of platelet aggregation induced by AA (PRP incubated for 60 minutes at 37 degree C) at 10e-5 M; No significance; type: functional; how it was run: as §2
[27] = system: Rattus norvegicus; experiment: Antihypertensive activity in spontaneously hypertensive rats (SHR) measured by percentage fall in cardiac rhythm (CR) at 25 mg/kg administered intraperitoneally at 1 h; type: functional, Heart; settings: route intraperitoneal; how it was run: as §4
[28] = system: Rattus norvegicus; experiment: Antihypertensive activity in spontaneously hypertensive rats (SHR) measured by percentage fall in cardiac rhythm (CR) at 25 mg/kg administered intraperitoneally at 5 h; No significance; type: functional, organism-based; set-up: dose 25 mg/kg; settings: Heart; how it was run: as §3
[29] = system: Rattus norvegicus; experiment: Antihypertensive activity in spontaneously hypertensive rats (SHR) measured by percentage fall in cardiac rhythm (CR) at 25 mg/kg administered intraperitoneally at 3 h; type: functional, Heart; settings: route intraperitoneal; how it was run: as §4

Oc1[nH]ncc2c3cc(OCc4ccccc4)ccc3nc1-2
inhibition in vivo at 100 mg/kg [1]: 100%
inhibition [2]: No significant values
inhibition in vivo at 100 mg/kg [3]: 50%
Decrease in CR [4]: 9%
Decrease in AP [5]: 13%
Decrease in AP [6]: 7%
inhibition at 10 µM [7]: 100%
inhibition at 10 µM [8]: 100%
Inhibition [9]: 80%
inhibition at 1 µM [10]: 40%
inhibition at 10 µM [11]: 60%
Increase [12]: 270%
inhibition in vivo at 100 mg/kg [13]: 100%
Decrease in AP [14]: 12%
Increase [15]: 30%
Decrease in CR [16]: 10%
Decrease in CR [17]: 15%
Inhibition % [18]: 50%
inhibition at 10 µM [19]: 100%
inhibition at 10 µM [20]: 100%

COc1ccc2[nH]c3c(O)nncc3c2c1
inhibition [21]: No significant values
Decrease in AP [22]: 5%
Decrease in AP [23]: 10%
inhibition [24]: No significant values
Decrease in AP [25]: 10%
inhibition [26]: No significant values
Decrease in CR [27]: 7%
inhibition [28]: No significant values
inhibition at 10 µM [19]: 100%
Decrease in CR [29]: 5%

— ChEMBL document CHEMBL1123757, “Selective thromboxane synthetase inhibitors and antihypertensive agents. New derivatives of 4-hydrazino-5H-pyridazino[4,5-b]indole, 4-hydrazinopyridazino[4,5-a]indole, and related compounds” (J Med Chem, 1987)
